# Hit rate of the full screen: of about 360,000 compounds, about 1,500 (0.42%) were called active.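 Rule for the calls: active = inhibition above a per-plate cutoff of the control wells' mean inhibition plus 3 SD (cut at about 5.5% in these data); inactive = the rest.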 Only a selection was taken, and actives are over-represented in it overall.
# Tested on: methionyl-tRNA synthetase (Trypanosoma brucei brucei)
# Experiment: inhibition of trypanosome methionyl-tRNA synthetase – biochemical, luminescence, primary screen (AID 624268);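 note: 0% = DMSO wells median and 100% = median of wells with control inhibitor compound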
# Conditions: purified T. brucei MetRS, ATP depletion, Kinase-Glo luminescence; at 11.9 µM; hits give high values
# Procedure, shortened: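 Dosing: 11.9 µM compound single dose, 0.9% DMSO; Assay system: purified T. brucei MetRS enzyme; Measured by: Kinase-Glo luciferase luminescence reporting remaining unconsumed ATP; Schedule: 15 min plus 2 h at 25 °C.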
row,SMILES,inhibition
1,CCO[C@H]1OC(C(=O)O)=C[C@@H](C2CCCCC2)[C@@H]1CCCO,-0.27% (inactive)
2,CCN(CC)C(=O)C(=O)c1cn(CC(=O)NCc2ccc3c(c2)OCO3)c2ccccc12,60.8% (active)
3,O=S(=O)(c1ccc(Br)cc1)N1CCC(c2nc3ccccc3[nH]2)CC1,7.1% (active)
4,Cc1cc(C)cc(NC(=O)NCc2ccccn2)c1,-0.48% (inactive)
5,OC(c1cc(Cl)cc(Cl)c1)c1ncc(-c2ccccc2C(F)(F)F)[nH]1 (stereo unspecified),58% (active)
6,CCOc1ccc(NC(=O)CC(Cc2ccc(Cl)cc2)C(=O)O)cc1 (stereo unspecified),-0.95% (inactive)
7,COc1ccc(CCn2ccc(O)c(Cc3ccc(Cl)cc3Cl)c2=O)cc1OC,6.37% (active)
8,O=C(CC(O)(C(F)(F)F)C(F)(F)F)Nc1ccc(Cl)c(Cl)c1,1.83% (inactive)
9,CNC[C@@H]1Oc2c(NS(C)(=O)=O)cccc2C(=O)N([C@@H](C)CO)C[C@H]1C,-0.2% (inactive)
10,C/C(=N\Nc1nc2ccccc2[nH]1)c1cccs1,2.21% (inactive)
11,COc1ccc(NC(=O)CN(C)C(=O)c2n[nH]c3ccccc23)cc1,-0.44% (inactive)
12,O=C(CCC1CCCCC1)Nc1cc(C(F)(F)F)ccc1N1CCOCC1,0.04% (inactive)
13,Cc1ccc(-c2cc(=O)[nH]c(NCc3ccccc3)n2)cc1,0.58% (inactive)
14,O=C(NNS(=O)(=O)c1ccc(F)cc1)C1CCCCC1,-0.24% (inactive)
15,CCN(CC)C(=O)Cn1cc(S(=O)(=O)CC(=O)NCc2ccc3c(c2)OCO3)c2ccccc21,-0.63% (inactive)
16,COc1ccccc1NS(=O)(=O)N(C)C,-0.33% (inactive)
17,COC(=O)CCSc1cc([N+](=O)[O-])cc2c1c(C1OCCS1)nn2-c1ccccc1 (stereo unspecified),-0.2% (inactive)
18,Cc1cc(C)cc(NC(=O)N(C)Cc2ccccc2)c1,6.26% (active)
19,O=S(=O)(c1ccc(Cl)cc1)c1nc(-c2ccccc2F)oc1NCCN1CCOCC1,-0.33% (inactive)
20,CCCOn1c(-n2nc(C)cc2C)nc2ccccc2c1=O,-0.74% (inactive)
21,CCOc1ncccc1C(=O)N(C)CC(=O)Nc1ccc(F)cc1,-0.63% (inactive)

row,SMILES,inhibition
1,c1ccc2cc3c(NCCN4CCOCC4)ccnc3cc2c1,34.1% (active)
2,Cc1ccc2[nH]c(=O)c(CN3CCCCC3)c(-c3ccccc3)c2c1,2.15% (inactive)
3,Cn1c(=O)c2c(nc(N3CCOCC3)n2CCNC2=NCCC2)n(C)c1=O,0.1% (inactive)
4,CCOC(=O)c1sc(NC(=O)CSc2nc(O)c(Cc3ccccc3)c(=O)[nH]2)nc1C,-1.03% (inactive)
5,Cc1nc(-c2ccc(Cl)cc2)sc1C1(C)CC(c2ccc(Br)cc2)=NO1 (stereo unspecified),0.57% (inactive)
6,CCOC(=O)CC1=CC(=O)Nc2ccccc2N1,-0.37% (inactive)
7,O=C(NNC(=O)c1ccc(-n2cncn2)c([N+](=O)[O-])c1)c1ccccc1,17.1% (active)
8,COc1ccc2[nH]c3nc(SCC(=O)NC4CC4)nnc3c2c1,0.12% (inactive)
9,Cc1cccc(N=Nc2c(O)[nH]c3ccc(F)cc23)c1,0.2% (inactive)
10,CSc1ncccc1C(=O)NCC(c1ccco1)N1CCCCC1 (stereo unspecified),0.26% (inactive)
11,Cn1c(CCCOc2ccc(Cl)cc2Cl)n[nH]c1=S,7.11% (active)
12,O=S(=O)(NCc1cccnc1)c1ccc(Cl)nc1,-1.09% (inactive)
13,NS(=O)(=O)c1ccc(CCNC(=O)NC2CCCCC2)cc1,-1.44% (inactive)
14,Cc1ccc(S(=O)(=O)N(C)C)cc1NC(=O)c1ccccc1Br,-0.6% (inactive)
15,COCCn1c(SC(C)C(=O)NC2CC2)nnc1-c1cccc(C)c1 (stereo unspecified),-0.37% (inactive)
16,Cc1cc(Nc2cccc(F)c2)n2ncnc2n1,0.76% (inactive)
17,Cc1ccnc2nc(C(=O)OCC(=O)N(CC(C)C)CC(C)C)nn12,-0.19% (inactive)
18,Cc1ccccc1OCC(=O)NNC(=O)c1cc(S(=O)(=O)N(C)C)ccc1N1CCCC1,-0.26% (inactive)
19,Cc1csc(=O)n1CCC(=O)OCC(=O)NNC(=O)c1ccc(Br)cc1,-0.33% (inactive)
20,O=C(NC(=S)Nc1ccc(S(=O)(=O)Nc2ncccn2)cc1)c1cccc(Br)c1,0.66% (inactive)
21,CCn1c(SCC(=O)N/N=C/C=C/c2ccccc2[N+](=O)[O-])nnc1-c1ccccc1,0.33% (inactive)

row,SMILES,inhibition
1,O=C1CSc2ccc(C(=O)NCc3ccccn3)cc2N1,-0.41% (inactive)
2,COc1ccc(-n2c(SCC(=O)NCc3ccco3)nnc2-c2c[nH]c3ccccc23)cc1,6.44% (active)
3,CCCCN(C)Cc1c(C)[nH]c2ccc(Cl)cc2c1=O,47% (active)
4,Cc1cc(=O)n2nc(N3CCC(C(=O)Nc4c(F)c(F)c(F)c(F)c4F)CC3)sc2n1,-0.7% (inactive)
5,OCCC1CN(Cc2cccn2-c2nccs2)CCN1CCc1ccccc1 (stereo unspecified),-0.69% (inactive)
6,Cc1ccc(NN=C2C(=O)OC(C)(C)OC2=O)c(C)c1,0.27% (inactive)
7,O=C(Nc1cccc(Cl)c1)Nc1ccccc1NS(=O)(=O)c1cccs1,-0.14% (inactive)
8,O=[N+]([O-])c1ccc(N2CCN(c3ccc(O)cc3)CC2)c(Cl)c1,7.21% (active)
9,CCN(CC)S(=O)(=O)c1ccc2nc(COC(=O)c3n[nH]c4ccccc34)[nH]c2c1,-0.9% (inactive)
10,COc1ccc(OCC(O)CNC(=O)Nc2ccc(Cl)cc2)cc1 (stereo unspecified),60.1% (active)
11,O=C(ON=C1CCN(S(=O)(=O)c2ccccc2)CC1)c1ccc(Cl)cc1,-0.24% (inactive)
12,N#CC(C(=O)c1ccc(S(=O)(=O)N2CCCCCC2)cc1)c1nc2ccccc2[nH]1 (stereo unspecified),-0.41% (inactive)
13,OC(c1ccc(Cl)c(F)c1)c1ncc(-c2ccccc2Cl)[nH]1 (stereo unspecified),0.44% (inactive)
14,O=CN1CCN(C2CC(=O)N(c3ccc4c(c3)OCO4)C2=O)CC1 (stereo unspecified),-2.06% (inactive)
15,CSc1ccc(S(=O)(=O)NCc2ccc(Cl)cc2)cc1,-1.21% (inactive)
16,COc1ccc(S(=O)(=O)c2c[nH]c(=S)[nH]c2=O)cc1Cl,-0.79% (inactive)
17,O=S(=O)(NCCc1ccc(Cl)cc1)c1cccs1,0.22% (inactive)
18,O=C(Nc1ccccc1)Nc1nnc(COc2ccccc2F)s1,17.3% (active)
19,CCCn1cc(S(=O)(=O)c2ccc(C)cc2)c(=O)c2cc(OCC)ccc21,-0.04% (inactive)
